The values below come from ChEMBL document CHEMBL1154067, “Antiviral and cytotoxic activities of aminoarylazo compounds and aryltriazene derivatives” (Bioorg Med Chem, 2009).

Activity calls are given as the source filed them.

One data set concerns Coxsackievirus B2. The data set is described as follows: Antiviral activity against Coxsackie virus type B2 virus infected in african green monkey Vero-76 cells after 3 days by plaque reduction assay. The data set is classed as functional, organism-based. Conditions: Enterovirus B, Vero 76, 72 h. A digest of the protocol:
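Vero 76 cells seeded at 2 × 10^5 cells/well, grown overnight to confluence at 37 °C in 5% CO2, then infected at 50–100 PFU/well. Unadsorbed virus removed. Overlay of DMEM with 1% inactivated FCS and 0.75% methylcellulose, with or without serial compound dilutions. After 3 days at 37 °C, fixed and stained with crystal violet in PBS/50% ethanol; plaques counted. EC50 is the concentration reducing plaque number by 50%.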
On the technique in general: Plaque reduction counts the foci of infection that form in a cell layer.

The subject of a further data set is Vero. The data set is described as follows: Cytotoxicity against african green monkey Vero 76 cells by crystal violet staining. Conditions: chlorocebus sabaeus, vero. The data set is classed as cell-based. In outline: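 Mock-infected Vero 76 seeded at 4 × 10^5 cells/mL, run in parallel with plaque assays, with or without serial compound dilutions. Cell number of monolayers determined by crystal violet staining. CC50 = concentration reducing viable cell number 50%.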

Data set [1] deals with Respiratory syncytial virus. In words: Antiviral activity against Respiratory syncytial virus A2 infected in Vero-76 cells after 5 days by plaque reduction assay. The data set is classed as functional, organism-based. The following applies: human respiratory syncytial virus, A2, Vero 76, 120 h.
A further data set relates to Yellow fever virus. The data set is described as follows: Antiviral activity against Yellow fever virus infected in BHK-21 cells assessed as inhibition of virus-induced cytopathicity after 3 to 4 days by MTT assay. The data set is classed as functional, organism-based. On the technique in general: Damage to the host cells serves as the signal in cytopathic effect assays.

The next data set concerns MT4. The data set is described as follows: Cytotoxicity against human MT4 cells after 96 hrs by MTT assay. The data set is classed as cell-based. Conditions: mt4, 96 h. In outline: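 Exponentially growing mock-infected MT-4 seeded at 1 × 10^5 cells/mL in RPMI-1640 with 10% FCS, penicillin and streptomycin. Incubated with or without serial compound dilutions at 37 °C, 5% CO2. Viability by MTT after 96 h. CC50 = concentration reducing viability 50%.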
On the technique in general: Tetrazolium dyes change colour on reduction, which living cells bring about.

For data set [2], the system named is Vesicular stomatitis virus. In words: Antiviral activity against Vesicular stomatitis virus after 2 days by plaque reduction assay. The data set is classed as functional, organism-based.
The next data set has as its system Poliovirus 1. In words: Antiviral activity against Human poliovirus 1 strain Sabin after 2 days by plaque reduction assay. The data set is classed as functional. Conditions: for EC50: Enterovirus C, 48 h.
Data set [3] in a line: Cytotoxicity against MDBK cells after 48 to 96 hrs by MTT assay. The data set is classed as cell-based, Bos taurus. The following applies: cattle, mdbk. In outline: (§1)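 Mock-infected cells in maintenance medium, MDBK at 6 × 10^5 and BHK at 1 × 10^6 cells/mL initial density, with or without serial compound dilutions. Run in parallel with antiviral assays. Viability by MTT after 48–96 h at 37 °C, 5% CO2. CC50 = concentration reducing viability 50%.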

A further data set relates to Human alphaherpesvirus 1. The data set is described as follows: Antiviral activity against HSV1 infected in Vero-76 cells after 3 days by plaque reduction assay. The data set is classed as functional, organism-based. The following applies: Human alphaherpesvirus 1, Vero 76, 72 h.
Data set [4] concerns Human immunodeficiency virus 1. The data set is described as follows: Antiviral activity against HIV1 infected in human MT4 cells assessed as inhibition of virus-induced cytopathicity after 4 days by MTT assay. The data set is classed as functional, organism-based.
The subject of data set [5] is Bovine viral diarrhea virus 1. In words: Antiviral activity against Bovine viral diarrhea virus infected in MDBK cells assessed as inhibition of virus-induced cytopathicity after 3 to 4 days by MTT assay. The following applies: Bovine viral diarrhea virus isolates and strains. The data set is classed as functional, organism-based.
Data set [6] deals with Mammalian orthoreovirus 1. The data set is described as follows: Antiviral activity against Reovirus-1 infected in BHK-21 cells assessed as inhibition of virus-induced cytopathicity after 3 to 4 days by MTT assay. The data set is classed as functional, organism-based. The following applies: Mammalian orthoreovirus 1, BHK-21. A digest of the protocol:
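BHK-21 cells seeded at 5 × 10^4 cells/well, grown overnight to confluent monolayers at 37 °C in 5% CO2, then infected at m.o.i. 0.01 in serum-free medium. One hour later, MEM Earle's with 1% final inactivated FCS added, with or without serial compound dilutions. Viability read by MTT after 3–4 days at 37 °C. EC50 is the concentration giving 50% protection from cytopathogenicity.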

The subject of another data set is Vaccinia virus. In words: Antiviral activity against Vaccinia virus after 3 days by plaque reduction assay. The data set is classed as functional, organism-based. Conditions: Orthopoxvirus vaccinia.
A short description of data set [7]: Cytotoxicity against hamster BHK21 cells assessed as reduction in cell viability after 48 to 96 hrs by MTT assay. The data set is classed as cell-based, Mesocricetus auratus, BHK-21. The following applies: bhk-21. In outline: as §1

For orientation: EC50 means the concentration needed to bring the measured effect to its halfway point. In general, CC50 refers to the concentration giving 50% cytotoxicity.

Take `Fc1ccc(F)c(/N=N/Nc2ccccc2)c1`: the EC50 in the data set with Coxsackievirus B2 is 12 µM; in [1], 10 µM; in the data set with Yellow fever virus, more than 100 µM; in the data set on Poliovirus 1, more than 80 µM; in the data set on Human alphaherpesvirus 1, 55 µM; in data set [5], more than 100 µM. Further, the 50% effective concentration (EC50) in [6] is more than 100 µM. Moreover, the CC50 is 80 µM with Vero, 100 µM with MT4, more than 100 µM in [3] and more than 100 µM in data set [7]. Further, the outcome (in data set [2]; in the data set on Vaccinia virus) was inactive. Moreover, in [4], the inhibition result is “inactive”.
Regarding `CN(Cc1ccccc1)/N=N/c1ccccc1`, the EC50 (in the data set with Coxsackievirus B2; in data set [1]; with Yellow fever virus; with Poliovirus 1; in the data set with Human alphaherpesvirus 1; in data set [5]) was more than 100 µM throughout. The EC50 in data set [6] was more than 100 µM. The CC50 in the data set on Vero is not below 100 µM; in the data set on MT4 it was not below 100 µM; in data set [3], more than 100 µM; in data set [7], more than 100 µM. In addition, the outcome (in data set [2]; with Vaccinia virus) was inactive. Moreover, the inhibition result in data set [4] is “inactive”.
For `Cc1ccc(/N=N/N(CCCN(C)C)c2ccccc2)cc1`, the EC50 (in the data set on Coxsackievirus B2; in data set [1]; in the data set with Yellow fever virus; in the data set on Poliovirus 1; with Human alphaherpesvirus 1; in data set [5]) was more than 100 µM in each case. Further, the EC50 in data set [6] was more than 100 µM. The CC50 in the data set with Vero is 100 µM; in the data set on MT4, 18 µM; in [3] it was more than 100 µM; in data set [7], more than 100 µM. Also, the outcome (in data set [2]; with Vaccinia virus) was inactive. In [4], the inhibition entry is “inactive”.
As to `CN(C)CCCNc1ccc(/N=N/c2c(F)cccc2F)cc1`, the EC50 is more than 65 µM in the data set with Coxsackievirus B2; more than 65 µM in data set [1]; 10 µM with Yellow fever virus; more than 65 µM in the data set on Human alphaherpesvirus 1; not below 20 µM in [5]; 12 µM in data set [6]. For the same compound, the CC50 in the data set with Vero is 65 µM; with MT4 it was 35 µM; in data set [3], 20 µM; in data set [7] it was 43 µM. Further, the outcome (in [2]; with Poliovirus 1; in the data set with Vaccinia virus) was inactive. Further, the inhibition result in data set [4] is “inactive”.
As to `CN(C)CCCN(/N=N/c1cc(F)ccc1F)c1ccccc1`, the EC50 in the data set on Coxsackievirus B2 is more than 7 µM; in [1] it was more than 7 µM; in the data set with Yellow fever virus, more than 25 µM; in the data set with Poliovirus 1 it was more than 7 µM; in the data set on Human alphaherpesvirus 1, more than 7 µM; in [5] it was more than 25 µM. Further, the half-maximal effective concentration (EC50) in data set [6] is more than 25 µM. Further, the CC50 in the data set on Vero was determined as 7 µM; in the data set with MT4, 13 µM; in data set [3], 25 µM; in data set [7] it was 25 µM. For the same compound, the outcome (in [2]; with Vaccinia virus) was inactive. Besides, in data set [4], the inhibition result was “inactive”.
Take `Cc1ccc(/N=N/c2ccc(NCCCN(C)C)cc2)cc1`: the EC50 with Coxsackievirus B2 was more than 50 µM; in data set [1], more than 50 µM; with Yellow fever virus, more than 100 µM; with Human alphaherpesvirus 1 it was more than 50 µM; in [5], more than 100 µM; in data set [6], more than 100 µM. The CC50 in the data set with Vero is 50 µM; with MT4 it was 17 µM; in data set [3], more than 100 µM; in data set [7] it was more than 100 µM. Moreover, the result (in data set [2]; in the data set with Poliovirus 1; in the data set with Vaccinia virus) was inactive. Moreover, the inhibition result in [4] is “inactive”.
